Marks after values point to notes of the source that are not given here.
How the values were obtained:
[1] = tested on: Japanese patients with T2DM; experiment: Urine volume, water intake and body weight, 7-day once-daily dosing; type: in vivo, human
[2] = tested on: Japanese patients with T2DM; experiment: Plasma glucose concentrations, 7-day once-daily dosing; type: in vivo, human
In short: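 Plasma glucose was measured by a glucose dehydrogenase enzymatic UV method. Sampling was pre-breakfast/pre-dose and 0.5–24 h after breakfast on Day −1, after dosing on Days 1 and 7, and pre-breakfast on Days 11 and 14. Standardized ~600 kcal meals were given, with lunch and dinner at 4 and 12 h. AUC, Cmax and tmax were non-compartmental. MPG was the mean of the 0, 2, 4, 6, 12, 14 and 16 h values. LS mean difference vs placebo with 95% CI.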

In the case of `CCOc1ccc(Cc2cc([C@@H]3S[C@H](CO)[C@@H](O)[C@H](O)[C@H]3O)c(OC)cc2C)cc1` [Luseogliflozin, (1S)-1,5-anhydro-1-[5-(4-ethoxybenzyl)-2-methoxy-4-methylphenyl]-1-thio-D-glucitol], the “Body weight (24 h after dose)” value ([1]; 0.5 mg OD, Day 1) is reported as 67.49 ± 14.32 kg, the “Body weight (24 h after dose) LS mean difference vs placebo (95% CI)” value ([1]; 0.5 mg OD, Day 1) is reported as −0.19 (−0.58, 0.20) kg and the Urine volume ([1]; 0.5 mg OD, Day 1) is reported as 3148.1 ± 718.5 mL/day. The “Urine volume LS mean difference vs placebo (95% CI)” value ([1]; 0.5 mg OD, Day 1) was 456.1 (−212.4, 1124.7) mL/day, the Water intake ([1]; 0.5 mg OD, Day 1) was 2694.4 ± 936.4 mL/day and the “Water intake LS mean difference vs placebo (95% CI)” value ([1]; 0.5 mg OD, Day 1) was 131.8 (−455.8, 719.3) mL/day. For the same molecule, the “Body weight (24 h after dose)” value ([1]; 0.5 mg OD, Day 7) was 66.76 ± 14.29 kg, the “Body weight (24 h after dose) LS mean difference vs placebo (95% CI)” value ([1]; 0.5 mg OD, Day 7) was −0.45 (−1.14, 0.24) kg and the Urine volume ([1]; 0.5 mg OD, Day 7) was 3053.3 ± 1067.7 mL/day. The “Urine volume LS mean difference vs placebo (95% CI)” value ([1]; 0.5 mg OD, Day 7) was 303.5 (−208.4, 815.3) mL/day, the Water intake ([1]; 0.5 mg OD, Day 7) was 2686.4 ± 929.1 mL/day and the “Water intake LS mean difference vs placebo (95% CI)” value ([1]; 0.5 mg OD, Day 7) was 175.8 (−407.1, 758.7) mL/day. The “Body weight (24 h after dose)” value ([1]; 1 mg OD, Day 1) was 71.71 ± 18.26 kg, the “Body weight (24 h after dose) LS mean difference vs placebo (95% CI)” value ([1]; 1 mg OD, Day 1) was −0.31 (−0.68, 0.07) kg and the Urine volume ([1]; 1 mg OD, Day 1) was 3284.5 ± 653.4 mL/day. For the same molecule, the “Urine volume LS mean difference vs placebo (95% CI)” value ([1]; 1 mg OD, Day 1) was 723.8 (76.7, 1370.9)* mL/day, the Water intake ([1]; 1 mg OD, Day 1) was 3023.8 ± 883.4 mL/day and the “Water intake LS mean difference vs placebo (95% CI)” value ([1]; 1 mg OD, Day 1) was 513.6 (−54.5, 1081.7) mL/day. For the same molecule, the “Body weight (24 h after dose)” value ([1]; 1 mg OD, Day 7) was 71.01 ± 18.10 kg, the “Body weight (24 h after dose) LS mean difference vs placebo (95% CI)” value ([1]; 1 mg OD, Day 7) was −0.51 (−1.17, 0.14) kg and the Urine volume ([1]; 1 mg OD, Day 7) was 2421.0 ± 795.6 mL/day. The “Urine volume LS mean difference vs placebo (95% CI)” value ([1]; 1 mg OD, Day 7) was −174.9 (−670.3, 320.5) mL/day, the Water intake ([1]; 1 mg OD, Day 7) was 2400.4 ± 583.5 mL/day and the “Water intake LS mean difference vs placebo (95% CI)” value ([1]; 1 mg OD, Day 7) was −64.4 (−628, 499.2) mL/day. The “Body weight (24 h after dose)” value ([1]; 2.5 mg OD, Day 1) was 67.43 ± 7.73 kg, the “Body weight (24 h after dose) LS mean difference vs placebo (95% CI)” value ([1]; 2.5 mg OD, Day 1) was −0.53 (−0.91, −0.15)* kg and the Urine volume ([1]; 2.5 mg OD, Day 1) was 3511.4 ± 522.9 mL/day. The “Urine volume LS mean difference vs placebo (95% CI)” value ([1]; 2.5 mg OD, Day 1) was 643.8 (−3.8, 1291.3) mL/day, the Water intake ([1]; 2.5 mg OD, Day 1) was 2964.0 ± 940.1 mL/day and the “Water intake LS mean difference vs placebo (95% CI)” value ([1]; 2.5 mg OD, Day 1) was −161.3 (−733.9, 411.4) mL/day. The “Body weight (24 h after dose)” value ([1]; 2.5 mg OD, Day 7) was 66.70 ± 7.84 kg, the “Body weight (24 h after dose) LS mean difference vs placebo (95% CI)” value ([1]; 2.5 mg OD, Day 7) was −0.79 (−1.46, −0.12)* kg and the Urine volume ([1]; 2.5 mg OD, Day 7) was 3048.5 ± 868.2 mL/day. The “Urine volume LS mean difference vs placebo (95% CI)” value ([1]; 2.5 mg OD, Day 7) was 92.9 (−402.9, 588.6) mL/day, the Water intake ([1]; 2.5 mg OD, Day 7) was 3049.1 ± 856.6 mL/day and the “Water intake LS mean difference vs placebo (95% CI)” value ([1]; 2.5 mg OD, Day 7) was 46.5 (−521.6, 614.6) mL/day. For the same molecule, the “Body weight (24 h after dose)” value ([1]; 5 mg OD, Day 1) was 70.96 ± 9.34 kg, the “Body weight (24 h after dose) LS mean difference vs placebo (95% CI)” value ([1]; 5 mg OD, Day 1) was −0.74 (−1.11, −0.36)* kg and the Urine volume ([1]; 5 mg OD, Day 1) was 3939.8 ± 1386.0 mL/day. For the same molecule, the “Urine volume LS mean difference vs placebo (95% CI)” value ([1]; 5 mg OD, Day 1) was 888.4 (235, 1541.8)* mL/day, the Water intake ([1]; 5 mg OD, Day 1) was 3256.8 ± 1581.7 mL/day and the “Water intake LS mean difference vs placebo (95% CI)” value ([1]; 5 mg OD, Day 1) was 17.3 (−558.5, 593.1) mL/day. For the same molecule, the “Body weight (24 h after dose)” value ([1]; 5 mg OD, Day 7) was 70.24 ± 9.09 kg, the “Body weight (24 h after dose) LS mean difference vs placebo (95% CI)” value ([1]; 5 mg OD, Day 7) was −0.97 (−1.62, −0.31)* kg and the Urine volume ([1]; 5 mg OD, Day 7) was 3471.4 ± 1204.5 mL/day. For the same molecule, the “Urine volume LS mean difference vs placebo (95% CI)” value ([1]; 5 mg OD, Day 7) was 300.4 (−199.9, 800.6) mL/day, the Water intake ([1]; 5 mg OD, Day 7) was 3141.0 ± 1387.3 mL/day and the “Water intake LS mean difference vs placebo (95% CI)” value ([1]; 5 mg OD, Day 7) was 38.5 (−532.7, 609.8) mL/day. For the same molecule, the “FPG (24 h after dose)” value ([2]; 0.5 mg OD, Day 1) was 156 ± 23 mg/dL, the “FPG (24 h after dose) LS mean difference vs placebo (95% CI)” value ([2]; 0.5 mg OD, Day 1) was −7.15 (−16.0, 1.71) mg/dL and the “MPG0–16h” value ([2]; 0.5 mg OD, Day 1) was 224 ± 38.8 mg/dL. For the same molecule, the “MPG0–16h LS mean difference vs placebo (95% CI)” value ([2]; 0.5 mg OD, Day 1) was −6.39 (−16.6, 3.79) mg/dL, the “Plasma glucose AUC0–4h (after breakfast)” value ([2]; 0.5 mg OD, Day 1) was 946 ± 175 mg·h/dL and the “Plasma glucose AUC0–4h (after breakfast) LS mean difference vs placebo (95% CI)” value ([2]; 0.5 mg OD, Day 1) was 29.4 (−25.0, 83.8) mg h/dL. The “Plasma glucose AUC4–8h (after lunch)” value ([2]; 0.5 mg OD, Day 1) was 915 ± 207 mg·h/dL, the “Plasma glucose AUC4–8h (after lunch) LS mean difference vs placebo (95% CI)” value ([2]; 0.5 mg OD, Day 1) was −111 (−191, −31.1)* mg h/dL and the “Plasma glucose AUC12–16h (after dinner)” value ([2]; 0.5 mg OD, Day 1) was 989 ± 114 mg·h/dL. The “Plasma glucose AUC12–16h (after dinner) LS mean difference vs placebo (95% CI)” value ([2]; 0.5 mg OD, Day 1) was −16.3 (−69.6, 37.0) mg h/dL, the “Plasma glucose C max0–4h (after breakfast)” value ([2]; 0.5 mg OD, Day 1) was 278 ± 53.0 mg/dL and the “Plasma glucose C max4–8h (after lunch)” value ([2]; 0.5 mg OD, Day 1) was 259 ± 52.3 mg/dL. For the same molecule, the “Plasma glucose C max4–8h (after lunch) LS mean difference vs placebo (95% CI)” value ([2]; 0.5 mg OD, Day 1) was −43.5 (−68.5, −18.5)* mg/dL, the “Plasma glucose C max12–16h (after dinner)” value ([2]; 0.5 mg OD, Day 1) was 286 ± 32.5 mg/dL and the “Plasma glucose C max12–16h (after dinner) LS mean difference vs placebo (95% CI)” value ([2]; 0.5 mg OD, Day 1) was −16.0 (−35.0, 3.05) mg/dL. The “FPG (24 h after dose)” value ([2]; 0.5 mg OD, Day 7) was 145 ± 18 mg/dL, the “FPG (24 h after dose) LS mean difference vs placebo (95% CI)” value ([2]; 0.5 mg OD, Day 7) was −18.4 (−31.1, −5.75)* mg/dL and the “MPG0–16h” value ([2]; 0.5 mg OD, Day 7) was 204 ± 35.3 mg/dL. The “MPG0–16h LS mean difference vs placebo (95% CI)” value ([2]; 0.5 mg OD, Day 7) was −25.0 (−42.2, −7.90)* mg/dL, the “Plasma glucose AUC0–4h (after breakfast)” value ([2]; 0.5 mg OD, Day 7) was 810 ± 156 mg·h/dL and the “Plasma glucose AUC0–4h (after breakfast) LS mean difference vs placebo (95% CI)” value ([2]; 0.5 mg OD, Day 7) was −108 (−186, −29.3)* mg h/dL. For the same molecule, the “Plasma glucose AUC4–8h (after lunch)” value ([2]; 0.5 mg OD, Day 7) was 887 ± 209 mg·h/dL, the “Plasma glucose AUC4–8h (after lunch) LS mean difference vs placebo (95% CI)” value ([2]; 0.5 mg OD, Day 7) was −165 (−267, −64.2)* mg h/dL and the “Plasma glucose AUC12–16h (after dinner)” value ([2]; 0.5 mg OD, Day 7) was 924 ± 108 mg·h/dL. The “Plasma glucose AUC12–16h (after dinner) LS mean difference vs placebo (95% CI)” value ([2]; 0.5 mg OD, Day 7) was −44.7 (−122, 32.2) mg h/dL, the “Plasma glucose C max0–4h (after breakfast)” value ([2]; 0.5 mg OD, Day 7) was 243 ± 42.1 mg/dL and the “Plasma glucose C max4–8h (after lunch)” value ([2]; 0.5 mg OD, Day 7) was 256 ± 61.7 mg/dL. For the same molecule, the “Plasma glucose C max4–8h (after lunch) LS mean difference vs placebo (95% CI)” value ([2]; 0.5 mg OD, Day 7) was −46.2 (−76.1, −16.3)* mg/dL, the “Plasma glucose C max12–16h (after dinner)” value ([2]; 0.5 mg OD, Day 7) was 274 ± 34.6 mg/dL and the “Plasma glucose C max12–16h (after dinner) LS mean difference vs placebo (95% CI)” value ([2]; 0.5 mg OD, Day 7) was −9.79 (−35.5, 15.9) mg/dL. The “FPG (24 h after dose)” value ([2]; 1 mg OD, Day 1) was 146 ± 25 mg/dL, the “FPG (24 h after dose) LS mean difference vs placebo (95% CI)” value ([2]; 1 mg OD, Day 1) was −7.90 (−16.6, 0.795) mg/dL and the “MPG0–16h” value ([2]; 1 mg OD, Day 1) was 188 ± 30.0 mg/dL. The “MPG0–16h LS mean difference vs placebo (95% CI)” value ([2]; 1 mg OD, Day 1) was −18.4 (−28.3, −8.55)* mg/dL, the “Plasma glucose AUC0–4h (after breakfast)” value ([2]; 1 mg OD, Day 1) was 812 ± 158 mg·h/dL and the “Plasma glucose AUC0–4h (after breakfast) LS mean difference vs placebo (95% CI)” value ([2]; 1 mg OD, Day 1) was −48.9 (−102, 4.37) mg h/dL.
